The structures appear in SMILES notation. Where only a bound is given, the exact number is not on record here.

For series [1], the target named is Mitogen-activated protein kinase kinase kinase kinase 4 (Homo sapiens) (UniProt O95819). Description: Inhibition of MAP4K4 (unknown origin) at 1 uM.
Series [2] deals with Tyrosine-protein kinase Lck (Homo sapiens) (UniProt P06239). Nature of the series: Inhibition of LCK (unknown origin) at 1 uM.
For series [3], the target named is Casein kinase I isoform alpha (Homo sapiens) (UniProt P48729). Description: Inhibition of CK1 alpha (unknown origin) at 1 uM.
The target in series [4] is T1, MAP kinase p38 (Homo sapiens, UniProt O15264+Q15759+Q16539+P53778). Nature of the series: Inhibition of p38 (unknown origin). The format is protein assay. Summed up:
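p38 IC50 determined by outside SelectScreen profiling service, ATP at Km.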

The target of series [5] is Epidermal growth factor receptor (Homo sapiens) (UniProt P00533). Description: Inhibition of EGFR (unknown origin) at 1 uM.
Series [6] concerns the target T1, MAP kinase p38. Nature of the series: Inhibition of p38 (unknown origin) at 1 uM. The format is protein assay.
Series [7] has as its system Brain. Nature of the series: fCmax in C57Bl/6J mouse brain at 32 mg/kg, sc by LC/MS analysis. The format is ADME, organism-based. The arrangement: dose 32 mg/kg, route subcutaneous. The settings on record: in vivo. The essentials:
(§1)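 Male C57BL/6J mice got a single subcutaneous dose. Plasma and whole brain were taken at 0.5–24 h (n = 4 per time). Brain was homogenized in 60% isopropanol and samples quantified by LC-MS after protein precipitation. Free fraction came from 6 h equilibrium dialysis at 37 °C of plasma or brain homogenate spiked with 1 μM compound.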

The species entered for a further series is Homo sapiens. Description: Inhibition of PKA alpha (unknown origin) at 1 uM.
Series [8] has as its system Plasma. Nature of the series: fCmax in C57Bl/6J mouse plasma at 32 mg/kg, sc by LC/MS analysis. The settings on record: in vivo. Also noted: dose 32 mg/kg, route subcutaneous. The format is ADME, organism-based. The essentials: as §1
Series [9] has as its system Brain. Description: fCmax in C57Bl/6J mouse brain at 56 mg/kg, sc by LC/MS analysis. The format is ADME, organism-based. Also noted: dose 56 mg/kg, route subcutaneous. Particulars: in vivo. The essentials: as §1
For series [10], the target named is T2, Voltage-gated inwardly rectifying potassium channel KCNH2 (Homo sapiens, UniProt Q12809). Nature of the series: Inhibition of human ERG channel by electrophysiological method.
Series [11] has as its target T2, Voltage-gated inwardly rectifying potassium channel KCNH2. Description: Displacement of [3H]dofetilide from human ERG channel. (Displacement assays read how much labelled ligand stays bound in the presence of the test substance.)
Series [12] relates to Plasma. Description: fCmax in C57Bl/6J mouse plasma at 56 mg/kg, sc by LC/MS analysis. It counts as ADME, organism-based. The arrangement: dose 56 mg/kg, route subcutaneous. The settings on record: in vivo. Summed up:
as §1

The target in series [13] is Casein kinase I isoform epsilon (Homo sapiens, UniProt P49674). Nature of the series: Inhibition of CK1 epsilon (unknown origin) using PLSRTLpSVASLPGL as substrate after 85 mins by microplate reader analysis.
Series [14] concerns the target T3, Casein kinase I isoform delta (Homo sapiens, UniProt P48730). Nature of the series: Inhibition of CK1 delta (unknown origin) using PLSRTLpSVASLPGL as substrate after 60 mins by microplate reader analysis.
Series [15] deals with T3, Casein kinase I isoform delta. Description: Inhibition of human CK1 delta transfected in african green monkey cos7 cells after overnight incubation by whole cell assay. It counts as cell-based, COS-7. The essentials:
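COS-7 cells in DMEM with 10% FBS were co-transfected by lipofection with mPER3-GFP and human CK1δ plasmids (1:11), then plated. Compounds, diluted in Opti-MEM, were tested at 11 concentrations overnight at 37 °C. Cells were fixed in 4% paraformaldehyde and Hoechst-stained, and nuclear translocation of mPER3-GFP was imaged on ArrayScan.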

Series [16] can be described thus: Ratio of fCmax in brain to plasma of C57Bl/6J mouse. The format is ADME, cell-free. The essentials:
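Male C57BL/6J mice given a single subcutaneous dose (56 mg/kg unless noted). Plasma and whole brain were taken under isoflurane at 0.5, 1, 2, 4, 8 and 24 h (n = 4 per time point). Brain was homogenised in 4 volumes of 60% isopropanol, and samples were quantified by LC-MS after protein precipitation. Free fractions came from equilibrium dialysis of 1 μM-spiked plasma or brain homogenate (6 h, 37 °C, n = 6).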

In series [17] the test system is hERG (KCNH2). Description: Therapeutic index, ratio of EC50 for human ERG channel to fCmax in mouse plasma. The settings on record: read-out: TI. It counts as cell-free.
Another series has as its system Mus musculus. Nature of the series: In vivo inhibition of CK1 delta in C57Bl/6J mouse circardian rhythm model assessed as delay in phase shift at 56 mg/kg, sc after 3 days. It counts as functional. The settings on record: route subcutaneous. The essentials: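 Mice received 56 mg/kg subcutaneously for 3 days. Phase shift was taken as the start of the active period after dosing minus before dosing.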

Series [18] concerns the target hERG (KCNH2) (Homo sapiens, UniProt Q12809). Description: Displacement of [3H]dofetilide from human ERG channel at 10 uM. The settings on record: probe [3H]dofetilide.
The target of another series is JNK2/JNK3 (Homo sapiens) (UniProt P53779+P45984). Description: Inhibition of JNK 2/3 (unknown origin) at 1 uM. The format is protein assay.
Series [19] deals with Tyrosine-protein kinase Lyn (Homo sapiens) (UniProt P07948). Nature of the series: Inhibition of LYN (unknown origin) at 1 uM.
Series [20] addresses Rho-associated protein kinase 2 (Homo sapiens) (UniProt O75116). Description: Inhibition of ROCK2 (unknown origin) at 1 uM.
Series [21] deals with Tyrosine-protein kinase ABL1 (Homo sapiens) (UniProt P00519). Nature of the series: Inhibition of ABL (unknown origin) at 1 uM.
Series [22] addresses Mitogen-activated protein kinase 14 (Homo sapiens) (UniProt Q16539). Description: Inhibition of MAPK14 (unknown origin) at 1 uM.

T3 sequence (P48730 whole entry, canonical isoform): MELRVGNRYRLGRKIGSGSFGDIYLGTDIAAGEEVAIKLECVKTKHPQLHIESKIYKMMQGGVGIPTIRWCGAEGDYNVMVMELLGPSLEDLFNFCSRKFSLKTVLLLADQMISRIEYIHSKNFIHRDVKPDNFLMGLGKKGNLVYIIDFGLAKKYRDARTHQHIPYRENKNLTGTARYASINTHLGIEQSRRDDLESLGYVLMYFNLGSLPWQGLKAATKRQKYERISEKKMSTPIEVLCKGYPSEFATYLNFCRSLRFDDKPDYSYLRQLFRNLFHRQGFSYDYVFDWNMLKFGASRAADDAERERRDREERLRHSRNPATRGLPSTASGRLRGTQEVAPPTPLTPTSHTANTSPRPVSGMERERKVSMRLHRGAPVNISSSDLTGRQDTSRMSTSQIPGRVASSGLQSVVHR
Chain of Casein kinase I isoform epsilon (P49674 whole entry, canonical isoform): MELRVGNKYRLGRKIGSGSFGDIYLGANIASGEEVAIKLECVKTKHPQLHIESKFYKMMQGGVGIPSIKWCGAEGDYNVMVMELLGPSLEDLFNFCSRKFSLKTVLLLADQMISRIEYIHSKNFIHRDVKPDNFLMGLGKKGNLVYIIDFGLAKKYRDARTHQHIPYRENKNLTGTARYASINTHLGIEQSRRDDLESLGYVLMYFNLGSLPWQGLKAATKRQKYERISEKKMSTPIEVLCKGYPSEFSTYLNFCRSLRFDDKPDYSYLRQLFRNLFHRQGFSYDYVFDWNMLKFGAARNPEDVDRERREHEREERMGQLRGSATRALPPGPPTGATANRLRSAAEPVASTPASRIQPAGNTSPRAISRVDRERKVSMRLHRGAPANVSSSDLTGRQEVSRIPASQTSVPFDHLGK
T2 sequence (Q12809 whole entry): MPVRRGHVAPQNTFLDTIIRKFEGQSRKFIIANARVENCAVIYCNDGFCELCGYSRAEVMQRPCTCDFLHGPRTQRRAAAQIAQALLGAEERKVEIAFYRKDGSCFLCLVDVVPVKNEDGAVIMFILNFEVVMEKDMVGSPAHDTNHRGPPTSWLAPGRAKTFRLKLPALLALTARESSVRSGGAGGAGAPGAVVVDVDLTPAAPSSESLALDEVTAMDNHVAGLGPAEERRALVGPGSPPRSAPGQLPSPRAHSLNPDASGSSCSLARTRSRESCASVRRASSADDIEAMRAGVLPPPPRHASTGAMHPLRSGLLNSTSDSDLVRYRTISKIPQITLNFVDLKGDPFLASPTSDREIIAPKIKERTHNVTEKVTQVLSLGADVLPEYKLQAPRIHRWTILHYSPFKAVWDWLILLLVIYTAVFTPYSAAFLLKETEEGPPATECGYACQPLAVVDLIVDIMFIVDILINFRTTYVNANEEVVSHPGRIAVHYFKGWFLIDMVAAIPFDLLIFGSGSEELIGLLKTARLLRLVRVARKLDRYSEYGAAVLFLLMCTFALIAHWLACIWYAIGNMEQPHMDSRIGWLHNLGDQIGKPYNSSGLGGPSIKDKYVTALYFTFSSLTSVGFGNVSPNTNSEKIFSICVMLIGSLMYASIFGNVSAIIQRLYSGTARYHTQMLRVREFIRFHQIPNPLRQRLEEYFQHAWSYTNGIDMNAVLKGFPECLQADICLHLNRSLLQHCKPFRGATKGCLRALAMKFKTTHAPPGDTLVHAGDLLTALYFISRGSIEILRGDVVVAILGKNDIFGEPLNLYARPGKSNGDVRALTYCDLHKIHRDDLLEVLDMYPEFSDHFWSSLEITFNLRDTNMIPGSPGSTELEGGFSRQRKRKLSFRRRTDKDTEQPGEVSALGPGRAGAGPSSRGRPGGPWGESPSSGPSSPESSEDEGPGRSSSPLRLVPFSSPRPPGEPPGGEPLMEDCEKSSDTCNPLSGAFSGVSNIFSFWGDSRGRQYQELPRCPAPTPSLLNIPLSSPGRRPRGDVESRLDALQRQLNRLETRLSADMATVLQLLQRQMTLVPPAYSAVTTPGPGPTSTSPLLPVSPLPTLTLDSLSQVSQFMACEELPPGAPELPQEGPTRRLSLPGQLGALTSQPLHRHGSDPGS
Chain of Epidermal growth factor receptor (Homo sapiens) (P00533 whole entry): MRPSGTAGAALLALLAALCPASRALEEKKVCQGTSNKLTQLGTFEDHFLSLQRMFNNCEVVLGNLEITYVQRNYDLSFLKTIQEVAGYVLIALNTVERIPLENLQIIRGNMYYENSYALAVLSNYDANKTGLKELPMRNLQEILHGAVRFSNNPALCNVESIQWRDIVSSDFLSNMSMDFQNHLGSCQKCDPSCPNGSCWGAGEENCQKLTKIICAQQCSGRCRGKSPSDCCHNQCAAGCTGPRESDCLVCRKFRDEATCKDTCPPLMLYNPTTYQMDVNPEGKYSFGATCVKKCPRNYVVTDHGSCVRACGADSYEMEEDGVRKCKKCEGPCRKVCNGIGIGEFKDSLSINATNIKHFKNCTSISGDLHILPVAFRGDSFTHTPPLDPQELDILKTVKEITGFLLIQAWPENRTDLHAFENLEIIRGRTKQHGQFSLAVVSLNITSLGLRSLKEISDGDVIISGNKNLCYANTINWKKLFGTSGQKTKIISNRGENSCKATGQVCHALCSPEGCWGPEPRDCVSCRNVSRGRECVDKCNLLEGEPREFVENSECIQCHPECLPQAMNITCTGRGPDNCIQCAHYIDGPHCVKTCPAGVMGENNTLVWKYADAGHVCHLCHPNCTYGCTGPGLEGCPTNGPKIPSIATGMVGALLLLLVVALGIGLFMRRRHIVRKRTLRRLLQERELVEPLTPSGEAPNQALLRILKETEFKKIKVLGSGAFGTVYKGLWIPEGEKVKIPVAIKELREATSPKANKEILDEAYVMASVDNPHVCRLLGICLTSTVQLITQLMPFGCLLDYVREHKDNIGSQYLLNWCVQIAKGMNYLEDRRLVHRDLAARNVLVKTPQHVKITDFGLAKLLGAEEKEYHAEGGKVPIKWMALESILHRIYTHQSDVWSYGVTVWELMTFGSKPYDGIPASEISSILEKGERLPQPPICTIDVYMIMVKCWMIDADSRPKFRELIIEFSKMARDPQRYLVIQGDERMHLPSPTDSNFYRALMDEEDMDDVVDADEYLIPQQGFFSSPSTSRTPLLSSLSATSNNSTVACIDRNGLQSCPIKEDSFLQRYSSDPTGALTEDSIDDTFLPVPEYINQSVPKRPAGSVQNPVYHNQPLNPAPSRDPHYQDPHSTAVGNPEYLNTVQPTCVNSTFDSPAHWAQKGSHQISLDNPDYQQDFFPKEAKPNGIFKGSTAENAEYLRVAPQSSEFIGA
Chain of Mitogen-activated protein kinase kinase kinase kinase 4 (Homo sapiens) (O95819 2-1239 limits assumed): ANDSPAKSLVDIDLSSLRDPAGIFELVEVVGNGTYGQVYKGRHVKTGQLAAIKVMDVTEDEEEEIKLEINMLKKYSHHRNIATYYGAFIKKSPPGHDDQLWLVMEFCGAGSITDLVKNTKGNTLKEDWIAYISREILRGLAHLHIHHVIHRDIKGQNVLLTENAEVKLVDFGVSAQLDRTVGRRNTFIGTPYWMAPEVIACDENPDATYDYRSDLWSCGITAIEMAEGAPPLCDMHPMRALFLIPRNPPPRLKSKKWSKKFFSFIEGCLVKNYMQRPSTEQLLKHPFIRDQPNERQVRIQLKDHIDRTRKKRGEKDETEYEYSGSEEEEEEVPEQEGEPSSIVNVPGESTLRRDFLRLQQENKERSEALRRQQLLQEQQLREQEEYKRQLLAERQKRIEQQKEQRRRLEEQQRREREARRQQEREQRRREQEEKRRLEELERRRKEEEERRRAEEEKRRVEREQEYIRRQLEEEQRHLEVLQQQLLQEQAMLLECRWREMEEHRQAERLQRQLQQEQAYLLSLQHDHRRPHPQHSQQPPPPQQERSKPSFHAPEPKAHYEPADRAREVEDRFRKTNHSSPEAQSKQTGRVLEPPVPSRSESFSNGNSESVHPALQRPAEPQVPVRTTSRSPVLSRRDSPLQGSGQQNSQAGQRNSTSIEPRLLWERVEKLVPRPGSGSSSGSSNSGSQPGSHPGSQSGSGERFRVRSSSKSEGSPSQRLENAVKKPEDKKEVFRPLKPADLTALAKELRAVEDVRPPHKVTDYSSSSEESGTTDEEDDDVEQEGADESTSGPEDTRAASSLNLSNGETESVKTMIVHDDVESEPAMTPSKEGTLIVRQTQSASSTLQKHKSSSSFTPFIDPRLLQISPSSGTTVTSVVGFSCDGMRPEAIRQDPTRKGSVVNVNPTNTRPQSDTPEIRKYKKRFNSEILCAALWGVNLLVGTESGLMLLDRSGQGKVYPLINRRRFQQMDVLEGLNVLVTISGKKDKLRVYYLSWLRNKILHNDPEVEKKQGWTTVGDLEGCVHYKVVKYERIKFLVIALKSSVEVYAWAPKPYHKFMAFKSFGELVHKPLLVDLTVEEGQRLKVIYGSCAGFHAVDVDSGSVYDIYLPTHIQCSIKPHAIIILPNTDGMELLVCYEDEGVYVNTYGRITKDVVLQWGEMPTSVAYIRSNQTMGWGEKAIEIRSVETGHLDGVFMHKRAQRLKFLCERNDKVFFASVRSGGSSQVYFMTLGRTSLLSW
Chain of Casein kinase I isoform alpha (Homo sapiens) (P48729 2-337 limits assumed): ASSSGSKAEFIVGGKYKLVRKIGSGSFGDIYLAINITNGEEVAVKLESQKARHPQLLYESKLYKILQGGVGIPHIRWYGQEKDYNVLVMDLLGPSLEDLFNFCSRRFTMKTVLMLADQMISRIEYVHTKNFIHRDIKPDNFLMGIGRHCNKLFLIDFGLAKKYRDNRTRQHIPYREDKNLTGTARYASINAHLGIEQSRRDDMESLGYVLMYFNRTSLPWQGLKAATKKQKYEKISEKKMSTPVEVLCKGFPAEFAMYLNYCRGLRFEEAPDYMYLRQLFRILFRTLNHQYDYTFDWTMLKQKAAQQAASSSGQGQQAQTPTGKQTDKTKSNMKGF

In general, inhibition refers to the drop in the measured response relative to a control, in per cent. The term IC50 denotes the concentration at which inhibition is half-maximal. With `Nc1nccc(-c2c(-c3ccc(F)cc3)ncn2C2CCCCC2)n1`, the inhibition (in series [1]; in series [2]; in series [3]; in [5]; against MAP kinase p38 [6]; in the series listed under Homo sapiens) was > 50% each time. Besides, the IC50 against MAP kinase p38 [4] was 39.2 nM. The fCmax in the series on Brain [7] came out at 0.241 µM; in the series on Plasma [8], 0.752 µM.

For `Cn1cc(-c2ccnc(C3COCCN3)c2)c(-c2ccc(F)cc2)n1` (single isomer, unassigned; (-)), the fCmax in the series on Brain [9] came to 3.7 µM; with Plasma [12], 1.95 µM. In addition, the IC50 is 4430 nM in series [10]; 25900 nM in series [11]; > 1000 nM against MAP kinase p38 [4]; 28.2 nM in series [13]; 5.3 nM in series [14]; 90 nM in series [15].

Consider `CNCc1cc(-c2cn(C)nc2-c2ccc(F)cc2)ccn1`, for which the fCmax in the series with Brain [9] worked out at 7.53 µM; in the series with Plasma [12] it was 9.66 µM. For the same compound, the IC50 at MAP kinase p38 [4] amounted to 3040 nM; in [13] it was 67.2 nM; in [14], 12.9 nM; in series [15], 63.8 nM.

Turning to `Cn1cc(-c2ccnc3c2OCCNC3)c(-c2ccc(F)cc2)n1`, in series [16], the Kp uu is 0.33. The fCmax is 2.97 µM in the series with Brain [9] and 8.82 µM with Plasma [12]. The selectivity ratio with hERG (KCNH2) [17] turned out to be 3. For the same compound, the IC50 in series [10] is 25700 nM; in [11] it was > 79600 nM; against MAP kinase p38 [4] it was 654 nM; in series [13], 27 nM; in series [15], 39 nM. Also, the Time with Mus musculus is listed as 175 min.

Turning to `Cn1cc(-c2ccnc(CO)c2)c(-c2ccc(F)cc2)n1`, the inhibition at 10 µM on hERG (KCNH2) [18] amounted to 6%. For the same compound, the IC50 amounted to 81.6 nM in [13], 14.2 nM in series [14] and 237 nM in [15]. This compound also gave an inhibition at MAP kinase p38 [6] of 42%.

With `Cn1cc(-c2ccncc2)c(-c2ccc(F)cc2)n1`, the inhibition at JNK2/JNK3 (Homo sapiens) was found to be 48%; in series [1], 66%; in series [19], 70.5%; in [20], 52%; in series [21], 61%; in [22], 55%. Further, the inhibition in series [5] stood at 80%; on MAP kinase p38 [6] it was 85%. Moreover, the IC50 on MAP kinase p38 [4] stood at 126 nM; in [13], 305 nM; in series [14] it was 48.1 nM; in series [15], 545 nM.

The record behind these values is ChEMBL document CHEMBL2417378, “Ligand-protein interactions of selective casein kinase 1δ inhibitors” (J Med Chem, 2013).
